ChEMBL document CHEMBL2384985 (Bioorg Med Chem Lett, 2013)
The source made the active and inactive calls. No cut-off for these calls is given here.

Columns and labels:
[1] = (§1) Induction of cardiomyogenic activity in human embryonic stem cells assessed as cardiomyocyte yield at 5 uM measured on day 15 by FACS analysis relative to control; format: functional, Embryonic stem cell
How it was run: (§2)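 Nkx2.5eGFP/w transgenic hESC line (eGFP driven by cardiac progenitor marker Nkx2.5). Compound present from Day 0, the day of embryoid body formation, to Day 8. On Day 15 EBs were dissociated to single cells for FACS. Nkx2.5 was read as GFP expression, and α-MHC by MF20 primary antibody with FITC-conjugated secondary.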

Embryonic stem cell [2] = experiment: Induction of cardiomyogenic activity in human embryonic stem cells assessed as cell growth at 5 uM measured on day 15 by FACS analysis; format: functional, cell-based
Embryonic stem cell [3] = experiment: Induction of cardiomyogenic activity in human embryonic stem cells assessed as cardiomyocyte yield at 5 to 15 uM measured on day 15 by FACS analysis; format: functional, cell-based; how it was run: as §2
Embryonic stem cell [4] = experiment: as §1; format: functional; how it was run: as §2
Embryonic stem cell [5] = experiment: Induction of cardiomyogenic activity in human embryonic stem cells assessed as cardiomyocyte yield at 5 to 100 uM measured on day 15 by FACS analysis; format: functional, cell-based; how it was run: as §2
[6] = Reduction of cardiomyogenic activity in human embryonic stem cells assessed as cardiomyocyte yield at 5 uM measured on day 15 by FACS analysis relative to control; format: functional, Embryonic stem cell; how it was run: as §2
Embryonic stem cell [7] = experiment: Induction of cardiomyogenic activity in human embryonic stem cells assessed as cardiomyocyte yield at 2 to 5 uM measured on day 15 by FACS analysis; format: functional, cell-based; how it was run: as §2
Embryonic stem cell [8] = experiment: Induction of cardiomyogenic activity in human embryonic stem cells assessed as cardiomyocyte yield at 1 to 5 uM measured on day 15 by FACS analysis; format: functional, cell-based; how it was run: as §2

Question: For `Cc1cccc(-c2nc(-c3ccc([S+](C)[O-])cc3)[nH]c2-c2ccncc2)c1` (stereo not given), which Ratio [1] is on record?
Answer: Its Ratio is 5.

Question: What about the Activity (Embryonic stem cell [2]) of the same compound?
Answer: Its Activity is “Active”.

Question: Which Activity (Embryonic stem cell [3]) does the source give for `Cc1cccc(-c2nc(-c3ccc([S+](C)[O-])cc3)[nH]c2C2=CCOCC2)c1` (stereo not given) here?
Answer: Its Activity is “inactive”.

Question: What about the Activity (Embryonic stem cell [4]) of the same compound?
Answer: Its Activity is “Active”.

Question: Which Activity (Embryonic stem cell [5]) does the source give for `C[S+]([O-])c1ccc(-c2nc(-c3ccc(F)cc3)c(C3=CCOCC3)[nH]2)cc1` (stereo not given) here?
Answer: Its Activity is “inactive”.

Question: What about the Ratio [6] of the same compound?
Answer: The Ratio was 2.

Question: For `Cc1cccc(-c2nc(-c3ccc(O)cc3)[nH]c2-c2ccncc2)c1`, which Activity (Embryonic stem cell [7]) is on record?
Answer: The Activity was “inactive”.

Question: Which Activity (Embryonic stem cell [8]) does the source give for `Cc1cccc(-c2nc(-c3ccccc3F)[nH]c2-c2ccncc2)c1` here?
Answer: Its Activity is “inactive”.

Question: For `Cc1cccc(-c2nc(-c3c(F)cccc3F)[nH]c2-c2ccncc2)c1`, which Activity (Embryonic stem cell [8]) is on record?
Answer: The Activity was “inactive”.

Question: For `C[S+]([O-])c1ccc(-c2nc(-c3ccc(F)cc3)c(-c3ccncc3)[nH]2)cc1` (stereo not given), which Activity (Embryonic stem cell [2]) is on record?
Answer: Its Activity is “Active”.
